Experimental data published in ChEMBL document CHEMBL3779851, “Synthesis and biological evaluation of salicylic acid conjugated isoxazoline analogues on immune cell proliferation and angiogenesis” (2016).
Activity calls are given as the source filed them. No cut-off for these calls is given here.

How the values were obtained:
Chorioallantoic membrane = assay: Pro-angiogenic activity in chicken chorioallantoic membrane assessed as dense blood vessel formation by measuring microvascular density at 20 uM after 12 days; assay type: functional; conditions: Gallus gallus
PBL [1] = assay: Ex-vivo induction of IL-23 production in human PBL at 100 uM after 72 hrs by ELISA; assay type: functional, cell-based
Summary of the method: (§1)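 Human PBLs were isolated from heparinized venous blood of consenting volunteers aged 18–60 y on Ficoll-hypaque (1.077 g/mL). They were seeded at 5×10^5 cells/well in RPMI-1640, exposed to compound in DMSO, and held 72 h at 37 °C, 5% CO2. Supernatants were taken after centrifugation at 240 × g, and IL-2, IL-12 and IL-23 were measured by ELISA, in triplicate.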

PBL [2] = assay: Immunostimulatory activity in human PBL assessed as increase in cell proliferation after 72 hrs by MTT assay; assay type: functional, cell-based
Summary of the method: (§2)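 Ficoll-isolated human PBLs were plated at 2.5×10^6 cells/mL in RPMI-1640 at 37 °C, 5% CO2. After 3 h they were treated with 0, 10, 20, 50 or 100 µM compound in DMSO, with Con A at 1–20 µg/mL as reference mitogen. MTT was added at 72 h for 4 h, and formazan dissolved in DMSO was read at 570 nm. Proliferative index was taken as fold over untreated control, from three independent experiments.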

Cornea = assay: Pro-angiogenic activity in rat cornea assessed as vascularization by measuring microvascular density at 20 ug after overnight incubation; assay type: functional
PBL [3] = assay: Ex-vivo induction of IL-2 production in human PBL at 100 uM after 72 hrs by ELISA (reference value: 328 pg/ml); assay type: functional; summary of the method: as §1
HEK293 = assay: Induction of cell proliferation of HEK293 cells assessed as proliferation rate at 100 uM measured up to 72 hrs by MTT assay; assay type: functional; conditions: Homo sapiens, HEK293, 72 h; read-out: Activity
PBL [4] = assay: Immunostimulatory activity in human PBL assessed as increase in cell proliferation […] after 72 hrs by MTT assay relative to control; assay type: functional; summary of the method: as §2
[5] = Immunostimulatory activity in Swiss albino mouse splenocytes assessed as increase in proliferation at 100 uM after 72 hrs by MTT assay relative to ConA; assay type: functional, Splenocyte
Summary of the method: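 Splenocytes came from Swiss albino mice (23–25 g, 12 weeks). Erythrocytes were lysed in NH4Cl/KHCO3/EDTA buffer, pH 7.4. Cells were plated at 2.5×10^6 cells/mL in RPMI-1640 at 37 °C, 5% CO2, and compound (0–100 µM in DMSO) was added after 3 h. After 72 h, MTT was added for 4 h and formazan dissolved in DMSO was read at 570 nm. Con A (1–20 µg/mL) served as reference, and the index was expressed as fold over untreated control (1.0).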

PBL [6] = assay: Ex-vivo induction of IL-12 production in human PBL at 100 uM after 72 hrs by ELISA; assay type: functional, cell-based; summary of the method: as §1
PBL [7] = assay: Ex-vivo induction of IL-2 production in human PBL at 100 uM after 72 hrs by ELISA relative to control; assay type: functional; summary of the method: as §1
[8] = molecular target: Prostaglandin G/H synthase 1 (Homo sapiens) (UniProt P23219); assay: Inhibition of COX1 in human PBL after 72 hrs by colorimetric method; conditions: concentration not given here
Sequence of Prostaglandin G/H synthase 1 (Homo sapiens) (P23219 whole entry): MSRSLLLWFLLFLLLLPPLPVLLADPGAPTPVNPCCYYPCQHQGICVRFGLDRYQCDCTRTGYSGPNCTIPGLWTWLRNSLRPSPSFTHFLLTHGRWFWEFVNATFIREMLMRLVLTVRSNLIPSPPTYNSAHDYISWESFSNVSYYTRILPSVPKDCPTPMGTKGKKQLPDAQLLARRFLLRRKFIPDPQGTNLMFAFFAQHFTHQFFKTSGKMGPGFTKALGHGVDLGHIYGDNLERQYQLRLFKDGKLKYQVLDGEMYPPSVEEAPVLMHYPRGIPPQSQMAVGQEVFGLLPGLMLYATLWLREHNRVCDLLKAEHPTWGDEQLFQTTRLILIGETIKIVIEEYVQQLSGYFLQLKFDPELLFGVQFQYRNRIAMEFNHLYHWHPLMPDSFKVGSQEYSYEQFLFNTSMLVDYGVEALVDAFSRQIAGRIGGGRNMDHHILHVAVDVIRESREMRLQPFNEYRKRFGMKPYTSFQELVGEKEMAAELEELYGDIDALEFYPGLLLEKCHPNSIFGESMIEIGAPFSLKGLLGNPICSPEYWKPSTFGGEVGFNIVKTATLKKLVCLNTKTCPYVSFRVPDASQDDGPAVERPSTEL

Compound	growth at 100 µM (HEK293)	Activity (PBL [4])	other results
COc1ccc(C2=NOC(c3cccc(Cl)c3)C2C(=O)c2ccc(O)c(C(=O)O)c2)cc1 (configuration not stated)	73%	–	Activity (Chorioallantoic membrane): Active; Activity (PBL [1]): inactive; Activity (PBL [2]): Dose-dependent effect; Activity (Cornea): Active; Activity (PBL [3]): 1460 pg/mL; fold change (FC) (PBL [4]): 1.25; fold change (FC) [5]: 1.2; Activity (PBL [6]): inactive; fold change (FC) (PBL [7]): 4; inhibition [8]: 39%
COc1ccc(C2ON=C(c3ccc(Cl)cc3)C2C(=O)c2ccc(O)c(C(=O)O)c2)cc1 (configuration not stated)	11%	inactive	–
O=C(O)c1cc(C(=O)C2C(c3ccc(Cl)cc3)=NOC2c2ccc(Br)cc2)ccc1O (configuration not stated)	6%	inactive	–
COc1ccc(C2=NOC(c3ccc(O)cc3)C2C(=O)c2ccc(O)c(C(=O)O)c2)cc1 (configuration not stated)	8%	–	–
O=C(O)c1cc(C(=O)C2C(c3cccc(Cl)c3)=NOC2c2cccc(Cl)c2)ccc1O (configuration not stated)	42%	Active	–
COc1ccc(C2=NOC(c3ccccc3)C2C(=O)c2ccc(O)c(C(=O)O)c2)c(OC)c1 (configuration not stated)	0%	–	–
O=C(O)c1cc(C(=O)C2C(c3ccc(Cl)cc3)=NOC2c2ccc(Cl)cc2)ccc1O (configuration not stated)	9%	inactive	–
O=C(O)c1cc(C(=O)C2C(c3cccc(Cl)c3)=NOC2c2ccc(Br)cc2)ccc1O (configuration not stated)	12%	inactive	–
COc1ccc(C2ON=C(c3cccc(Cl)c3)C2C(=O)c2ccc(O)c(C(=O)O)c2)cc1 (configuration not stated)	9%	inactive	–
O=C(O)c1cc(C(=O)C2C(c3cccc(Cl)c3)=NOC2c2ccc(O)cc2)ccc1O (configuration not stated)	0%	inactive	–
